ChEMBL document CHEMBL1125245, “Quinolone antibacterials: preparation and activity of bridged bicyclic analogues of the C7-piperazine” (J Med Chem, 1991)

Key:
[1] = Compound evaluated in vitro against five gram-positive bacterial strains and geometric means of the minimum inhibitory concentrations (MIC) reported.; type: functional; set-up: unit not given here
Outline: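 Geometric mean MIC across five Gram-positive strains, taken as antilog of the averaged log MIC values.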

Escherichia coli [2] = experiment: In vivo protection against gram-negative Escherichia coli vogel in mouse after subcutaneous administration; details: sc, read-out: PD50
DNA gyrase = DNA gyrase (Escherichia coli, UniProt P0AES4+P0AES6); experiment: Compound evaluated in vitro for the ability to inhibit gyrase.; type: protein-complex assay; details: read-out: I50 (converted)
Outline: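 DNA gyrase isolated from Escherichia coli H560 cells; inhibition given as I50.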

Escherichia coli [3] = experiment: In vivo protection against gram-negative Escherichia coli vogel in mouse after oral administration.; details: read-out: PD50
[4] = Compound evaluated in vitro against five gram-negative bacterial strains and geometric means of the minimum inhibitory concentrations (MIC) reported.; type: functional; set-up: unit not given here
Outline: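 Geometric mean MIC across five Gram-negative strains (E. coli H560, E. coli Vogel, Enterobacter cloacae MA 2646, Klebsiella pneumoniae MGH-2, Proteus rettgeri M1771). Mean taken as antilog of the averaged log MIC values.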

Streptococcus pneumoniae [5] = experiment: In vivo protection against gram-positive Streptococcus pneumonia (SV-1) in mouse after subcutaneous administration; type: functional; details: sc, read-out: PD50
Streptococcus pneumoniae [6] = experiment: In vivo protection against gram-positive Streptococcus pneumonia (SV-1) in mouse after oral administration.; type: functional; details: read-out: PD50

| SMILES | MIC [1] | ED50 (Escherichia coli [2]) | IC50 (DNA gyrase) | ED50 (Escherichia coli [3]) | MIC [4] | ED50 (Streptococcus pneumoniae [5]) | ED50 (Streptococcus pneumoniae [6]) |
| --- | --- | --- | --- | --- | --- | --- | --- |
| NC1CCN(c2nc3c(cc2F)c(=O)c(C(=O)O)cn3C2CC2)CC1 | 0.23 | 0.8 mg/kg | 8.66 µM | 4.6 mg/kg | 0.11 | – | – |
| O=C(O)c1cn(C2CC2)c2c(F)c(N3CCNCC3)c(F)cc2c1=O | 0.4 | 0.3 mg/kg | – | 0.5 mg/kg | 0.04 | 29 mg/kg | 59 mg/kg |
| O=C(O)c1cn(C2CC2)c2nc(N3CCN4CCC3C4)c(F)cc2c1=O (stereo not given) | 0.46 | 0.3 mg/kg | 38.5 µM | 0.5 mg/kg | 0.11 | 20 mg/kg | 32 mg/kg |
| CCN[C@H]1C[C@H]2CC[C@@H](C1)N2c1nc2c(cc1F)c(=O)c(C(=O)O)cn2C1CC1 | 0.26 | 2.8 mg/kg | 15.7 µM | 2.8 mg/kg | 0.46 | 16 mg/kg | 23 mg/kg |
| O=C(O)c1cn(C2CC2)c2c(F)c(N3CC4CCC3CN4)c(F)cc2c1=O (stereo not given) | 0.3 | 1.3 mg/kg | 16.8 µM | 2.9 mg/kg | 0.09 | – | – |
| O=C(O)c1cn(C2CC2)c2cc(N3CC4CCCC3CN4)c(F)cc2c1=O (stereo not given) | 0.06 | 1.6 mg/kg | 4.85 µM | 5.7 mg/kg | 0.08 | 6.6 mg/kg | > 100 mg/kg |
| Nc1c(F)c(N2C[C@H]3CC2CN3)c(F)c2c1c(=O)c(C(=O)O)cn2C1CC1 | 0.09 | 1 mg/kg | 36.7 µM | 5 mg/kg | 0.04 | 13 mg/kg | > 100 mg/kg |
| Nc1c(F)c(N2CC3CCC2CN3)c(F)c2c1c(=O)c(C(=O)O)cn2C1CC1 (stereo not given) | 0.06 | 0.7 mg/kg | 14.1 µM | 3.6 mg/kg | 0.06 | – | – |
| CCN[C@@H]1C[C@H]2CC[C@@H](C1)N2c1cc2c(cc1F)c(=O)c(C(=O)O)cn2C1CC1 | 0.26 | 2.3 mg/kg | 15.8 µM | 5.7 mg/kg | 0.8 | 23 mg/kg | 35 mg/kg |
| Nc1c(F)c(N2CC3CCCC2CN3)c(F)c2c1c(=O)c(C(=O)O)cn2C1CC1 (stereo not given) | 0.03 | 0.7 mg/kg | 2.23 µM | 4.8 mg/kg | 0.04 | 6.3 mg/kg | 35 mg/kg |
| CCN[C@H]1C[C@H]2CC[C@@H](C1)N2c1c(F)cc2c(=O)c(C(=O)O)cn(C3CC3)c2c1F | 0.46 | 6.5 mg/kg | 15.1 µM | > 12.5 mg/kg | 0.6 | – | – |
| O=C(O)c1cn(C2CC2)c2nc(N3C[C@H]4CC3CN4)c(F)cc2c1=O | 0.46 | 37 mg/kg | 18.3 µM | 53 mg/kg | 0.08 | – | – |
| CN1CC2CCC1CN2c1nc2c(cc1F)c(=O)c(C(=O)O)cn2C1CC1 (stereo not given) | 0.26 | 1.1 mg/kg | 14.8 µM | 1.4 mg/kg | 0.1 | – | – |
| O=C(O)c1cn(C2CC2)c2c(F)c(N3C[C@H]4CC3CN4)c(F)cc2c1=O | 0.53 | 0.4 mg/kg | 7.75 µM | 1.7 mg/kg | 0.07 | 18.5 mg/kg | > 100 mg/kg |
| O=C(O)c1cn(C2CC2)c2cc(N3C[C@H]4CC3CN4)c(F)cc2c1=O | 0.79 | 0.6 mg/kg | 8.15 µM | 5.5 mg/kg | 0.1 | 51 mg/kg | > 100 mg/kg |
| CCN[C@@H]1C[C@H]2CC[C@@H](C1)N2c1c(F)cc2c(=O)c(C(=O)O)cn(C3CC3)c2c1F | 0.17 | 3 mg/kg | 9.1 µM | 5.8 mg/kg | 0.61 | – | – |
| O=C(O)c1cn(C2CC2)c2cc(N3CC4CCC3CN4)c(F)cc2c1=O (stereo not given) | 0.1 | 0.7 mg/kg | 4.2 µM | 5.5 mg/kg | 0.08 | 24 mg/kg | > 100 mg/kg |
| Nc1c(F)c(N2CCNCC2)c(F)c2c1c(=O)c(C(=O)O)cn2C1CC1 | 0.05 | 0.2 mg/kg | – | 0.8 mg/kg | 0.02 | 23 mg/kg | 31 mg/kg |
| NC1CCN(c2c(F)cc3c(=O)c(C(=O)O)cn(C4CC4)c3c2F)CC1 | 0.08 | 1.4 mg/kg | < 1.38 µM | 4.7 mg/kg | 0.2 | – | – |
| O=C(O)c1cn(C2CC2)c2cc(N3CCN4CCC3C4)c(F)cc2c1=O (stereo not given) | 0.09 | 0.3 mg/kg | 8.39 µM | 1 mg/kg | 0.03 | 11 mg/kg | 35 mg/kg |

| SMILES | MIC [1] | ED50 (Escherichia coli [2]) | IC50 (DNA gyrase) | ED50 (Escherichia coli [3]) | MIC [4] | ED50 (Streptococcus pneumoniae [5]) | ED50 (Streptococcus pneumoniae [6]) |
| --- | --- | --- | --- | --- | --- | --- | --- |
| O=C(O)c1cn(C2CC2)c2nc(N3CC4CCC3CN4)c(F)cc2c1=O (stereo not given) | 0.11 | 0.7 mg/kg | 17.6 µM | 1.7 mg/kg | 0.13 | 15.1 mg/kg | > 100 mg/kg |
| CCN[C@@H]1C[C@H]2CC[C@@H](C1)N2c1nc2c(cc1F)c(=O)c(C(=O)O)cn2C1CC1 | 0.53 | 9.1 mg/kg | 15.7 µM | 21 mg/kg | 0.6 | – | – |
| O=C(O)c1cn(C2CC2)c2c(F)c(N3CC4CCCC3CN4)c(F)cc2c1=O (stereo not given) | 0.15 | 1.1 mg/kg | 7.45 µM | 2.9 mg/kg | 0.15 | 11.9 mg/kg | 48.5 mg/kg |
| N[C@H]1C[C@H]2CC[C@@H](C1)N2c1c(F)cc2c(=O)c(C(=O)O)cn(C3CC3)c2c1F | 0.03 | 0.75 mg/kg | 9.76 µM | 1.8 mg/kg | 0.05 | 3.1 mg/kg | 8.5 mg/kg |
| N[C@H]1C[C@H]2CC[C@@H](C1)N2c1cc2c(cc1F)c(=O)c(C(=O)O)cn2C1CC1 | 0.23 | 2 mg/kg | 8.08 µM | 9.5 mg/kg | 0.15 | – | – |
| CN1CC2CCC1CN2c1c(F)cc2c(=O)c(C(=O)O)cn(C3CC3)c2c1F (stereo not given) | 0.15 | < 1.6 mg/kg | 16.2 µM | < 1.6 mg/kg | 0.13 | – | – |
| NC1CCN(c2cc3c(cc2F)c(=O)c(C(=O)O)cn3C2CC2)CC1 | 0.17 | 1.4 mg/kg | 2.32 µM | 15 mg/kg | 0.17 | – | – |
| Nc1c(F)c(N2CCN3CCC2C3)c(F)c2c1c(=O)c(C(=O)O)cn2C1CC1 (stereo not given) | 0.08 | 0.2 mg/kg | 14.1 µM | 0.6 mg/kg | 0.03 | – | – |
| O=C(O)c1cn(C2CC2)c2c(F)c(N3CCN4CCC3C4)c(F)cc2c1=O (stereo not given) | 0.15 | 0.2 mg/kg | 7.73 µM | 0.5 mg/kg | 0.04 | 11 mg/kg | 32 mg/kg |
| Cl.O=C(O)c1cn(C2CC2)c2nc(N3C[C@@H]4CC3CN4)c(F)cc2c1=O | 0.26 | 1.6 mg/kg | – | 2.2 mg/kg | 0.03 | – | – |
| Br.O=C(O)c1cn(C2CC2)c2cc(N3C[C@@H]4CC3CN4)c(F)cc2c1=O | 0.3 | 0.2 mg/kg | 4.48 µM | 1.9 mg/kg | 0.04 | 12.5 mg/kg | > 100 mg/kg |
| CN1CC2C[C@@H]1CN2c1c(F)cc2c(=O)c(C(=O)O)cn(C3CC3)c2c1F.Cl | 0.17 | 0.5 mg/kg | 7.28 µM | 0.9 mg/kg | 0.09 | 14 mg/kg | 13 mg/kg |
| Cl.N[C@@H]1C[C@H]2CC[C@@H](C1)N2c1nc2c(cc1F)c(=O)c(C(=O)O)cn2C1CC1 | 0.46 | 1.1 mg/kg | 42.8 µM | 2.1 mg/kg | 0.25 | 21 mg/kg | 29 mg/kg |
| Cl.N[C@H]1C[C@H]2CC[C@@H](C1)N2c1nc2c(cc1F)c(=O)c(C(=O)O)cn2C1CC1 | 0.4 | 6 mg/kg | 18.3 µM | 71 mg/kg | 0.79 | – | – |
| Cl.O=C(O)c1cn(C2CC2)c2nc(N3CC4CCCC3CN4)c(F)cc2c1=O (stereo not given) | 0.09 | 0.8 mg/kg | 7.34 µM | 2.3 mg/kg | 0.08 | 18 mg/kg | 25 mg/kg |
| Cl.N[C@@H]1C[C@H]2CC[C@@H](C1)N2c1c(F)cc2c(=O)c(C(=O)O)cn(C3CC3)c2c1F | 0.11 | 4 mg/kg | 8.92 µM | 21 mg/kg | 0.26 | – | – |
| CCN[C@H]1C[C@H]2CC[C@@H](C1)N2c1cc2c(cc1F)c(=O)c(C(=O)O)cn2C1CC1.F | 1.81 | – | 41.7 µM | – | 2.76 | – | – |
| Br.Nc1c(F)c(N2C[C@@H]3CC2CN3)c(F)c2c1c(=O)c(C(=O)O)cn2C1CC1 | 0.25 | 1.1 mg/kg | – | 6.1 mg/kg | 0.07 | – | – |
| O=C(O)c1cn(C2CC2)c2nc(N3CCNCC3)c(F)cc2c1=O | 1.21 | 0.4 mg/kg | 150 µM | 0.7 mg/kg | 0.06 | – | – |
| O=C(O)c1cn(C2CC2)c2cc(N3CCNCC3)c(F)cc2c1=O [CIPROFLOXACIN] | 0.91 | 0.3 mg/kg | – | 1.2 mg/kg | 0.06 | 29 mg/kg | > 100 mg/kg |
